Published values from different studies.
Target: Serine/threonine-protein kinase MAK (MAK, Homo sapiens, UniProt P20794)
Sequence (P20794 1-623, as in one of the studies): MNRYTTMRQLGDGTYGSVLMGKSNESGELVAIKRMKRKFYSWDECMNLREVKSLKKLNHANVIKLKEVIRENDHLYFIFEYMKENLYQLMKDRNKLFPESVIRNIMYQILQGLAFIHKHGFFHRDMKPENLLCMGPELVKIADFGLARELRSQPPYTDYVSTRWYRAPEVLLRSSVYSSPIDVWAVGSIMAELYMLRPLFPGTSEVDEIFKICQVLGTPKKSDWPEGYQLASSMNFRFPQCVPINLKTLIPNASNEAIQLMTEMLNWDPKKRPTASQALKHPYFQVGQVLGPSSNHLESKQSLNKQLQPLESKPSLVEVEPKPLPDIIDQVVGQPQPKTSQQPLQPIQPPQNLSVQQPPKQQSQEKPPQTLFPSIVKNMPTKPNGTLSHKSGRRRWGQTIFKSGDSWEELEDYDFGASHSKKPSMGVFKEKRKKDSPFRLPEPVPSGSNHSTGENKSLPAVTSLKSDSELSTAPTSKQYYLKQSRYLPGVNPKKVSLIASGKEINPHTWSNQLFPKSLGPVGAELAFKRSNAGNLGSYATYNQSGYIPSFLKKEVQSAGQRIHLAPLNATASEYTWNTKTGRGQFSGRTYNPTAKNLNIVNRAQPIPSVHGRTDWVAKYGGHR

Cc1sc(C(=O)NC2COC2)cc1-n1cc(NC(=O)Nc2c(F)cccc2Cl)cn1
remaining activity (enzyme activity; inhibitor; 10 µM): 120%

Nc1ncnc2occ(-c3ccc(NC(=O)Nc4cc(C(F)(F)F)ccc4F)cc3)c12
remaining signal (cell-free assay; 20 µM): 7.9%

Cc1ccc(C(=O)NCc2ccsc2)cc1C#Cc1cn(C(C)C)c2ncnc(N)c12
activity vs control (enzyme activity; inhibitor; 1 µM): 120%

CC(C)CC(=O)N1CCc2nc(-c3ccc(Br)cc3)nc(N(C)Cc3ccccc3)c2C1
remaining binding (cell-free assay; competition with immobilised ligand; 0.1 µM): 99%

O=C(Nc1cnn(-c2csc(C(=O)NC3COC3)c2)c1)Nc1c(F)cccc1Cl
remaining activity (enzyme activity; inhibitor; 5 µM): 97.6%

Cc1ccc(C(=O)Nc2ccc(CN3CCN(C)CC3)c(C(F)(F)F)c2)cc1C#Cc1cnc2cccnn12
remaining activity (enzyme activity; 23.5 nM): 93%

CN1CC(Oc2cnc(C#N)cc2-c2ccn3nc(NC(=O)C4CC4)cc3c2)C1
inhibition (enzyme activity; inhibitor; 1 µM): 3%

NS(=O)(=O)c1cc(NC(=O)C2(c3ccccc3Cl)CC2)ccc1Oc1cccc(Cl)c1
remaining binding (binding; competition with immobilised ligand; 1 µM): 89%
